# Only some compounds are listed: those with a hit (about 2.9% of all), similar ones and a draw of the others.
# NS3 helicase inh: inhibitors of HCV NS3 helicase, primary screen, biochemical, Cy5 molecular beacon fluorescence. Hepatitis C virus NS3 helicase. NS3 helicase DNA unwinding. inhibition, % at 10.9 µM. actives 0.56% (n = 290,000). AID 1800, 2009;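 active = inhibition above the mean of all tested compounds plus 3 SD, set per campaign, cut at about 35% in these data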;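 note: 0% = DMSO wells and 100% = thioflavine S control wells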
#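 Measured by: Cy5 fluorescence, 0 and 60 min reads / Assay system: NS3 helicase fragment of HCV / Control set: low DMSO, high thioflavine S at 110 µM / Times: 1 h reaction at 25 °C, ATP-initiated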
# PRMT1 FP inh: PRMT1 methyltransferase inhibitors, primary screen, biochemical, fluorescence polarization; inhibition, % at 2.79 µM; recombinant PRMT1, activity-based probe fluorescence polarization; actives 1.3% (n = 370,000); Protein arginine N-methyltransferase 1 (Homo sapiens), Q99873;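 active = inhibition above about 21% made by adding two undisclosed values, limit read from the data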
# Target sequence (Q99873 whole entry, looked up): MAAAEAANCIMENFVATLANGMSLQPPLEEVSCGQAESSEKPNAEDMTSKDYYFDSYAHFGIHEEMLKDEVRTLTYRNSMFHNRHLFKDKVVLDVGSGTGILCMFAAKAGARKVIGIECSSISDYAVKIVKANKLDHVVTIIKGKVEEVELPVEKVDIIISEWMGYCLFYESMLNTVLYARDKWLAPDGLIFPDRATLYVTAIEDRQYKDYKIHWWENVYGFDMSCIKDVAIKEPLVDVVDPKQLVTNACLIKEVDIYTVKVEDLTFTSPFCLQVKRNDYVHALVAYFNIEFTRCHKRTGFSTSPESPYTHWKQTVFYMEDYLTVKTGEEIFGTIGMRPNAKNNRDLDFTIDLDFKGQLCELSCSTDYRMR
# A3G deaminase: APOBEC3G DNA deaminase inhibitors, primary screen, biochemical, fluorescence, single-stranded DNA substrate, uHTS; inhibition, % at 20 µM; recombinant A3G, ssDNA deamination FAM/TAMRA fluorescence; DNA dC->dU-editing enzyme APOBEC-3G (Homo sapiens), Q9HC16; actives 0.28% (n = 330,000); AID 493012, 2011;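 active = inhibition of at least 40% at 20 µM, with no more than 30% in the related APOBEC3A deaminase screen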;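 note: plate controls were DMSO wells with A3G for no effect and wells lacking A3G enzyme for full effect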
# APOBEC3A inh: APOBEC3A ssDNA deaminase inhibitors, primary screen, selectivity assay for APOBEC3G inhibitor project, biochemical, FAM/TAMRA oligo cleavage fluorescence. inhibition, % at 20 µM. actives 0.41% (n = 330,000). recombinant A3A, FAM/TAMRA ssDNA deamination fluorescence. DNA dC->dU-editing enzyme APOBEC-3A (Homo sapiens), P31941;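 active = at least 40% inhibition at 20 µM here, with at most 30% in a related deaminase screen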;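 note: plate controls were A3A with DMSO for no effect and wells lacking A3A enzyme for full effect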
# ABHD5 PLIN5 PPI: ABHD5-PLIN5 interaction inhibitors, primary screen, cell lysate, split luciferase complementation, luminescence | actives 0.78% (n = 360,000) | Split G. princeps luciferase complementation, 4 h | inhibition, % at 4 µM | Perilipin-5 (Homo sapiens) + 1-acylglycerol-3-phosphate O-acyltransferase ABHD5 (Homo …;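 active = inhibition above the mean inhibition across every tested compound plus 3 SD, cut at about 22% in these data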;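 note: 0% = DMSO only wells and the 100% control is not disclosed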
# core dimer inh: inhibitors of HCV core protein dimerization, primary screen, biochemical, TR-FRET, high-throughput; actives 0.33% (n = 300,000); TR-FRET GST/Flag-core106 dimerization, 1536-well; inhibition, % at 5 µM;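 active = inhibition above the mean of all tested compounds plus 3 SD, set per screening campaign, cut at about 45% in these data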
#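 assay system = GST-tagged and Flag-tagged HCV core protein residues 1-106 | controls = unlabelled core106 and no-GST-core106 wells | incubation = compound-protein-antibody incubation 4 h at 22.5 °C | probe or stimulus = Eu donor and XL665 acceptor anti-tag antibodies | read-out = % inhibition based on acceptor/donor emission ratio | signal = TR-FRET 671 and 617 nm emission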
# PRMT1 inh conf: PRMT1 methyltransferase inhibitors, confirmation, biochemical, fluorescence polarization, triplicate; recombinant His-PRMT1, activity-based probe fluorescence polarization; AID 687036, 2013; shares compounds with PRMT1 FP inh; inhibition, % at 2.79 µM; actives 42% (n = 3,300);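 active = mean inhibition across replicates above the hit cutoff derived for the earlier primary screen, cut at about 22% in these data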
# The depositor's hits bear a star; x = no result shown.
SMILES,NS3 helicase inh,PRMT1 FP inh,A3G deaminase,APOBEC3A inh,ABHD5 PLIN5 PPI,core dimer inh,PRMT1 inh conf
COc1cc(S(=O)(=O)Nc2ccc(C)cc2)ccc1N=Cc1c(C)[nH]n(-c2ccccc2)c1=O,-9,1,38,0,4,-8,x
c1ccc(-c2ccc3ccccc3n2)cc1,x,12,20,8,2,4,x
CC(=NNC(=S)N1CC2CCC(CC2)C1)c1cnccn1,x,25*,x,x,-1,x,2
CCOC(=O)C(C)N1C(=O)S/C(=C\c2ccc(-c3ccccc3C(=O)O)o2)C1=O (centres undefined),28,29*,60,94,6,15,4
CCN(CC(=O)NCc1cccs1)CC(=O)Nc1ccc(C(N)=O)cc1,x,1,-7,-1,-1,x,x
CN(c1ccccc1)c1nccc(=O)[nH]1,x,-1,-1,0,0,1,x
O=C(CC1SC(=O)N(c2ccccc2)C1=O)Nc1ccc(Cl)cc1 (centres undefined),30,26*,-3,-1,-18,4,92*
O=C(c1cn(-c2ccccc2)nc1-c1cccs1)N1CCOCC1,-5,-1,-3,1,6,5,x
N#C/C(=C\c1ccc2c(c1)OCO2)C(N)=S,-6,25*,6,-1,-18,4,7
COc1ccccc1NC(=O)CSC1=NC(=O)C(NC(C)=O)C(=O)N1 (centres undefined),-1,25*,-8,-6,-2,-4,9
CCc1ccc2[nH]c(=O)c(CN(CCN(CC)CC)C(=S)NCc3ccco3)cc2c1,-44,0,-6,1,6,4,x
NS(=O)(=O)c1ccc(NC(=S)NC(=O)/C=C/c2ccco2)cc1,6,56*,6,22,8,9,20
CCN(CC)C(=O)CC[C@H]1CC[C@]2(CCCN(C(=O)c3ccco3)C2)O1,x,5,x,x,x,x,x
CN(CC(=O)NCc1ccco1)CC(=O)Nc1cc(S(C)(=O)=O)ccc1Cl,x,4,6,2,-3,x,x
CCCCC[C@@H](/C=C/C1C(=O)C=C[C@H]1C/C=C\CCCC(=O)O)OC(C)=O (some centres undefined),x,3,x,x,4,x,x
O=C(O)C(Cc1ccccc1)N1C(=O)/C(=C/C=C/c2ccco2)SC1=S (centres undefined),31,61*,x,x,0,x,34*
O=C1/C(=C/c2cccnc2)Sc2ccccc21,-5,46*,-11,0,11,1,12
CC(=O)Nc1cccc(-c2ccnc3c2CC(C)(C(=O)NCc2ccc(F)c(F)c2)O3)c1 (centres undefined),x,-1,x,x,1,x,x
Cc1ccc2c(c1)CCCN2CC(=O)N(C)c1c(N)n(Cc2ccccc2)c(=O)[nH]c1=O,x,33*,-12,-3,10,x,3
O=C(O)C1Nc2ccc(OC(F)(F)F)cc2C2C=CCC12 (centres undefined),x,x,74,93,x,0,x
CCOc1ccc(CNC(=O)c2ccc3c(c2)N(CC)CCS3)cc1,-8,25*,-4,-3,-3,0,-1
CC(C)OC(=O)c1ccc(NCc2cc(O)ccc2O)cc1,x,36*,x,x,4,x,30*
CCN1CCc2nc(N)sc2C1,2,45*,-7,-4,-1,4,22*
CCN(CC)S(=O)(=O)c1cccc(C(=O)N/N=C2\CCCC(=O)C2)c1,3,46*,-11,-3,6,-1,-2
O=C(CC1C(=O)OCC2CCCCN21)Nc1ccccc1C(F)(F)F (centres undefined),-9,48*,-3,-1,-1,-3,4
O=C1NC(=S)S/C1=C\C=C\c1ccc([N+](=O)[O-])o1,21,43*,x,x,18,x,28*
